System: MS2 coat protein
Assay: apparent Kd, MS2 coat protein; higher = weaker binding; RNA-MaP array; FMN 200 µM where present
Procedure, shortened: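 Apparent Kd: the median of filtered binding-curve fits from single clusters. Designs were transcribed on Illumina sequencing-chip clusters by stalled E. coli RNA polymerase and titrated with SNAP-549-labelled MS2 coat protein from 0.7 or 1.5 nM, doubling to 3 µM, in 100 mM Tris-HCl pH 7.5, 80 mM KCl, 4 mM MgCl2, BSA, DTT, yeast tRNA and Tween-20. Each series ran without and then with constant ligand, and green signal was normalised to red-channel RNA signal and control-cluster median Fmax.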

[1] = designed as: ON switch for flavin mononucleotide, no ligand
[2] = ligand present: flavin mononucleotide, designed as: ON switch for flavin mononucleotide
[3] = designed as: OFF switch for flavin mononucleotide, no ligand
[4] = ligand present: flavin mononucleotide, designed as: OFF switch for flavin mononucleotide

| Sequence | apparent Kd [1] [nM] | apparent Kd [2] [nM] | apparent Kd [3] [nM] | apparent Kd [4] [nM] |
| --- | --- | --- | --- | --- |
| UGUGUUAUCGGAGGAUAUCGAUAUCAAACAUGAGGAUCACCCAUGUUGAGGAUCACCCAUGUCCACGAGAAGGCCGGCGUAGUG | 18.1 | 18.3 |  |  |
| CUGUUACAUGAGGAUCACCCAUGUGAGGAUAUGGUUCGGUACUGUCCUGUCGCGUACUCCAGAAGGCACGUGUC |  |  | 29.4 | 29.9 |
| GACAUCGCAGGAUAUUAGGGUUUGUACAUGAGGAUCACCCAUGUUAAUUGGGUUAAUGUCUAAGAAGGGCGGUGUC |  |  | 147 | 240 |
| UAUAUAUAGGCAGGAUAUACAUGAAUAUAUAAUAUAUUAUAUAAUAUAACAUGAGGAUCACCCAUGUAGAAGGGCCAUAAUAUA |  |  | 67 | 106 |
| GCAUGUGUGUAAGGAUAUGCAUCACUGAGAAAUUUAGUGAGGAAGAUCACAUGAGGAUCACCCAUGUAGAAGGUACACACGUGG |  |  | 9.3 | 54.5 |
| CAGUACUGAGGAUAUACAUGAGGAUCACCCAUGUGCUUUAGCUAGGAUACUAGCAUUAGUAGAAGGCAGUACUG |  |  | 12.3 | 21.5 |
| CCGCUAAAUGGAGGAUAUGGAGCCUUAUUGGCUCCAGAAGGUCAAAACAUGAGGAUCACCCAUGUGCGGCGGUCUAAUGACCGA | 186 | 50.2 |  |  |
| GUCGGAAACGACAAAAGUAGCAUAGGAGAAGGUUCAUUAAACAUGAGGAUCACCCAUGUAAUUGGGAAGGAUAUCCUAUGCUAC | 16.2 | 9.16 |  |  |
| AUUGUGUGAGGAUAUUAGUAGUAGAUAAAUGGAGUUGUAACUGAGAAGGCACAUGAGGAUCACCCAUGUUCCUU |  |  | 18.7 | 24.6 |
| UUAAAUCAUGUAGGAUAUGCAUGGCGAAGCUACGCAGAAGGACAUGAGGAUCACCCAUGUUAUAGCUACCCGUUACGGUGGCAA |  |  | 89.1 | 239 |
| CCUCUACAUGAGGAUCACCCAUGUGAGGAUAUCAAAGCCAGAGCGGCGCUCUGGCCCAUGAGAAGGUGCAUGGA |  |  | 25.9 | 133 |
| GAUAGUCCUGAGAAGGACAUGAGGAUCACCCAUGUGAUUAUACCAGUGCAAUGAAAGCACUGGAUGUAGGAUAUCAGGACUAUC |  |  | 15.3 | 96.1 |
| GAGCUAUGAGGAUAUGCAUAUAUACGGAUUCGUGUAGUACUACAUGAGGAUCACCCAUGUAGAAGGCGUGGCAG |  |  | 13.1 | 15.1 |
| GCUGCGCGAGGAUAUGCGGUUCGCGCGGUGGCCGCUGGCGGACAUGAGGAUCACCCAUGUAGAAGGCGUGCGGG |  |  | 17 | 19.4 |
| AGAUCACAUGAGGAUCACCCAUGUGAGGAUAUAGAUUCAAGAGCUUCGGCUCUAAAGUCUAGAAGGCGCUAUGA |  |  | 25.1 | 25.6 |
| UGUUAAUUGUAGAAGGGUGACAUGAGGAUCACCCAUGUUCACAUGCGAUUUACGGCGCAUGUUCCACAGGAUAUACAGUUGAGU | 556 | 97.8 |  |  |
| GCCAACUUAUGAGGAUAUGGCACCUUAUUGGUGCCAGAAGGCAUGUCUAUUGACAUGAGGAUCACCCAUGUAUUAUAGUUGGCA | 715 | 159 |  |  |
| UGUCAGAUGGUAGGAUAUUCAUAUCGAGUGACCCUUUCAUAACAUGAGGAUCACCCAUGUCGGUGGGAGAAGGGCCGUAUGGUG |  |  | 29.8 | 30.3 |
| UGAAUCUAGUAAGGAUAUACACGAGAUACAAGUGUAGAAGGUACUUACAUGAGGAUCACCCAUGUAUACAUGGAUAAUAGAUAU | 291 | 182 |  |  |
| GCUGUGGCAUGAGGAUAUGCUCAGCUUUGCUGAGCAGAAGGCAUGUCAAUAGACAUGAGGAUCACCCAUGUAGUUAACACAGCA | 462 | 32.9 |  |  |
| CAGCUACCCAGUAUGGGUAUUUUUACAGAAGGCCAGGCACAUGAGGAUCACCCAUGUCAAGUUAUGGAGGAUAUGUUAGUGUAU | 8.25 | 4.76 |  |  |
| UCUGAUAUUCCCGUGCCUCCAACACAGGAUAUCCGUCACAACAUGAGGAUCACCCAUGUCCGGGAGGAGAAGGGUGUGGAGAGU | 91.3 | 21.5 |  |  |
| AUUAUUGACAUAGGAUAUUGUUACAUGAGGAUCACCCAUGUUAUUUGGGAACUAGGAAUAUUUUACAAGAAGGAUGUUGUUACA | 101 | 81.3 |  |  |
| UGGUCAUCAUCAGGAUAUUAACGUGGGCUACUUUAAGAAGGGAUAGUGGGAGAGGAUGUGAAACAUGAGGAUCACCCAUGUUGU | 15.7 | 12.3 |  |  |
| GACUGCUGAGGAUAUACAUGAGGAUCACCCAUGUGCUUCAGCAUCGAAAGAUGCAUUGGUAGAAGGUAGUAGUC |  |  | 11.4 | 20.1 |
| CCGGAAUCCUAGGAUAUGCUAGACGAUAGUCUAGCAGAAGGAGGAACAUGAGGAUCACCCAUGUGUCCUACCGG |  |  | 17.2 | 22.1 |
| CCCACGAAAGUCGAACGAUGUAGGAGAAGGACAAUAACAUGACAUGAGGAUCACCCAUGUGCCAUGUAGGAUAUCCUACAUGGG |  |  | 7.86 | 7.78 |
| GGGUGACAUGAGGAUCACCCAUGUCAGGAUAUGAUACUAUGUACUUCGGUACAUAGUAUCAGAAGGGACAUCAU |  |  | 284 | 29.9 |

| Sequence | apparent Kd [1] [nM] | apparent Kd [2] [nM] | apparent Kd [3] [nM] | apparent Kd [4] [nM] |
| --- | --- | --- | --- | --- |
| AAAGCGUGAGGAUAUGAGGCGCCGGGCCGGUUGGUGCGGAUUCAGAAGGCACAUGAGGAUCACCCAUGUAGGAA |  |  | 23.4 | 36.2 |
| GUGUACAUCGGAGGAUAUCAUGUAAAUACAUGAGGAUCACCCAUGUCGAUGGAGACAUCGGAGAUUGAGAAGGCCGAUGUACCG | 169 | 9.35 |  |  |
| UAAACAUGAGGAUCACCCAUGUUAUGAUCGGUUGAUGAAUGUGAGGAUAUACUUAAUUUUAUGGAGUAGAAGGCACUGGGUUCU | 29.1 | 30 |  |  |
| AUGGUUGUCGUAGGAUAUGUAGGAUAUUCCUACAUGAGGAUCACCCAUGUUCGCAUGGAAGAAGGACGGAAGGACGAUGACCAG | 452 | 163 |  |  |
| AGACGGAUCCGCGGUCGAUGCUAACUAGAAGGGCAGGUCACAUGAGGAUCACCCAUGUAGUAUAUGUAGGAUAUAGGAAGCGUG | 95.2 | 20.9 |  |  |
| AAAAAGGCAGGAUAUGCAUACACACAAAAAAAAAAACUGGGACAUGAGGAUCACCCAUGUAGAAGGGCCAAAAA |  |  | 29.4 | 25.9 |
| CAUCCACAUGAGGAUCACCCAUGUCAGGAUAUCUAUCAUAGCAUCGAAAGAUGCGGGUAGAGAAGGGACAAACC |  |  | 12.9 | 20.2 |
| AGAAAACAUGAGGAUCACCCAUGUGAGGAUAUGCAAAUAUAUACGAAAGAUUAUAAAAGCAGAAGGCACAAAAG |  |  | 111 | 130 |
| UGAGCCGGCACUGAGGAUAUUCAUAUUAAAACAUGAGGAUCACCCAUGUAGGCCAGAAGGCCUUGGGAGAAGGCAGGUCGGCUCA | 403 | 20.6 |  |  |
| GCUAUCGAUGUAGGAUAUGCUAGGGAAACCCUGGCAGAAGGACAUGAGGAUCACCCAUGUCAAUGAGUGAAGAGAAGAGAUGGC |  |  | 43.3 | 127 |
| ACCUUACAUGAGGAUCACCCAUGUCAGGAUAUCUCGGGCGGCCAAGGGCCGGCCGCCCAGAGAAGGGACGAGGA |  |  | 14.5 | 13.7 |
| UUUUAACAUGAGGAUCACCCAUGUGAGGAUAUCGAAAUUUAUAUUAAUAUUUAUAUAUCGAGAAGGCACAUUUU |  |  | 113 | 97.8 |
| AUGUGGUGCGUAGGAUAUCAUUAAAGAAAACCCUGAGAAGGACGUGAGGACAUGAGGAUCACCCAUGUGGAUCACCCAUGUCAA |  |  | 316 | 278 |
| GCUGCAUAUGAGAAGGCGAUCAUGAAACAUGAUCGAGGAUAUCAUGUAAACAUGAGGAUCACCCAUGUAUGGGUAUUAAGCAGC | 282 | 50.5 |  |  |
| GUGUUGUCAGGAUAUCUUACAUAACAAUCGUUGUUACCAUUGGAGAAGGGACAUGAGGAUCACCCAUGUUAUCC |  |  | 24.1 | 26.3 |
| GUCAGCUAGUGAGGAUAUACAACACUGCUUCGGCAGUGUAUUAAGAUCACAUGAGGAUCACCCAUGUAGAAGGCACGAGCUGAU |  |  | 13.8 | 273 |
| AGCUGUGGCCGAGGAUAUCUAAUAACUCAAACCGAAAUAUAAUCGGACAUGAGGAUCACCCAUGUAGAGAAGGCGGUCUCAGCA |  |  | 84.6 | 154 |
| AUCAGCUCGUCAGGAUAUACGUCACUGUGUCAGCAGUGUGGUAAGAUCACAUGAGGAUCACCCAUGUAGAAGGGACGAGCUGAU |  |  | 12.9 | 235 |
| GCAGUGCGAGGAUAUACAUGAGGAUCACCCAUGUGAGAAUAAGAAGUGAGGAAGAAAAGUAGAAGGCGCGUUGG |  |  | 52.4 | 155 |
| UGUCAUUUACAGAAGGGUAGUUGGGUUUUACAUGAGGAUCACCCAUGUUUUACAGGAUAUGUGUUUUGUUACUAUUAAAGUUCA |  |  | 66.5 | 123 |
| GAGAAGUCAGGAUAUGCUGCUCGUCACUUGCGUGAUGAGUAGCAGAAGGGACAUGAGGAUCACCCAUGUGGAAA |  |  | 107 | 202 |
| GUAUUUAGAUAAGGAUAUAAGUCUAGGACAUGAGGAUCACCCAUGUGUGUCUUAGAAGGUAUUUGGGUAAUACUGUUACAGUAA | 150 | 99.5 |  |  |
| UCACGGGAUUGAGGAUAUAUAUUAAUUUUUUUUAUAGAAGGCAAAAUGUUAGAUUAUUCACUAUACAUGAGGAUCACCCAUGUU |  |  |  | 22.7 |
| GGAUUUCCUGAGGAUAUUGUAUCACCUGAUUGAUAAGAAGGCAGAACAUGAGGAUCACCCAUGUGGGUACUCGG |  |  | 134 | 135 |
| CCCGGCGUGUCGCUACGCCGAGAGCAGGAUAUUCCGCCGUGAUCUACAUGAGGAUCACCCAUGUGGAAGAAGGGCUACACAAAA |  |  | 14.2 | 122 |
| UAAGUGUGAGGAUAUGGUAAAGAUAAGAUGAUGAAAGAACUCCAGAAGGCACAUGAGGAUCACCCAUGUAGAUG |  |  | 39.4 | 141 |
| UGUGCGUUGAUCUUCGAUCGGUGUACAUGAGGAUCACCCAUGUAGGAUAUUCAAAGACGCAGAUAGGAGAAGGACAUUGGUUUU |  |  | 16.8 | 20 |
